Experimental data as given in ChEMBL document CHEMBL4627265, “Optimization of 8-oxoadenines with toll-like-receptor 7 and 8 activity” (Bioorg Med Chem Lett, 2020).
Calls of active or inactive are those of the source. The rule behind the calls is not given here.

Key:
Type in all cases: cell-based
[1] = biological target: T1, Toll-like receptor 8 (Homo sapiens) (UniProt Q9NR97); assay: Agonist activity at TLR8 in human PBMC assessed as induction of myeloid dendritic cell maturation by measuring increase in CD80 level at 0.1 uM after 6 hrs by flow cytometry relative to control
T1 sequence (whole entry): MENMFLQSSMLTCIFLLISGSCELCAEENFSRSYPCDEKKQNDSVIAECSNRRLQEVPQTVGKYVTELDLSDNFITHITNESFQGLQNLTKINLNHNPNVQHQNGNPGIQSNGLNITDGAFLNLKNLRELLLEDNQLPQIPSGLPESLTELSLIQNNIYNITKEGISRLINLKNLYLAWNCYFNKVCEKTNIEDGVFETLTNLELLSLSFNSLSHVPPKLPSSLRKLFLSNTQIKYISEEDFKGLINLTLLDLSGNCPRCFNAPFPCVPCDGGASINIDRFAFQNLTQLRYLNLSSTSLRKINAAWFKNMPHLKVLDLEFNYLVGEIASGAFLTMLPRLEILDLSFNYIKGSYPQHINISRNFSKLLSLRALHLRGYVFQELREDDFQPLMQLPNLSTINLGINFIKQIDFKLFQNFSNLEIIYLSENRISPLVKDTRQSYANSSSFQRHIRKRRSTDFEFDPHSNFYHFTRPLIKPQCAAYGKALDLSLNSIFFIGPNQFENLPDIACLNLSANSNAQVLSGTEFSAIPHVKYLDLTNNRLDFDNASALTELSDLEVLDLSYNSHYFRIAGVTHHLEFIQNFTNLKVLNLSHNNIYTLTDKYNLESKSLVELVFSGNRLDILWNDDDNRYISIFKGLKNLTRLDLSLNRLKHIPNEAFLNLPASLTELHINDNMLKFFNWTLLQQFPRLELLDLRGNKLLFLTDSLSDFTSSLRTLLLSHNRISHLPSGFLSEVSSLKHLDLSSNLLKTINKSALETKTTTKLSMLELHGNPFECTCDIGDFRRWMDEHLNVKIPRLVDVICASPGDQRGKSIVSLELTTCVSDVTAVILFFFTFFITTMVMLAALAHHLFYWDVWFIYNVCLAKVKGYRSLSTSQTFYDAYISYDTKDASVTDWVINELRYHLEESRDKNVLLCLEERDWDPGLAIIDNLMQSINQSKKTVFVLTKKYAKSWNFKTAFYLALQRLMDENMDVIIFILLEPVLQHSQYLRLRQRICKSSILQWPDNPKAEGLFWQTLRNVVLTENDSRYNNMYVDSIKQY
Outline: (§1)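 hPBMCs stimulated 6 h at a single 0.1 μM dose; HLA-DR, MHC-I, CD80 and CD86 on mDCs and pDCs measured by flow cytometry, expressed as fold change versus unstimulated cells. Mean ± SD of three independent experiments in three different donors.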

[2] = biological target: T1, Toll-like receptor 8 (Homo sapiens); assay: Agonist activity at TLR8 in human PBMC assessed as induction of myeloid dendritic cell maturation by measuring HLA-DR level at 0.1 uM after 6 hrs by flow cytometry; outline: as §1
[3] = biological target: T1, Toll-like receptor 8 (Homo sapiens); assay: Agonist activity at TLR8 in human PBMC assessed as induction of myeloid dendritic cell maturation by measuring CD86 level at 0.1 uM after 6 hrs by flow cytometry; outline: as §1
Toll-like receptor 7 = biological target: T2, Toll-like receptor 7 (Homo sapiens, UniProt Q9NYK1); assay: Agonist activity at human TLR7 expressed in HEK293 cells assessed as induction of NFKappaB activity after 24 hrs by SEAP reporter gene assay
T2 sequence (Q9NYK1 whole entry): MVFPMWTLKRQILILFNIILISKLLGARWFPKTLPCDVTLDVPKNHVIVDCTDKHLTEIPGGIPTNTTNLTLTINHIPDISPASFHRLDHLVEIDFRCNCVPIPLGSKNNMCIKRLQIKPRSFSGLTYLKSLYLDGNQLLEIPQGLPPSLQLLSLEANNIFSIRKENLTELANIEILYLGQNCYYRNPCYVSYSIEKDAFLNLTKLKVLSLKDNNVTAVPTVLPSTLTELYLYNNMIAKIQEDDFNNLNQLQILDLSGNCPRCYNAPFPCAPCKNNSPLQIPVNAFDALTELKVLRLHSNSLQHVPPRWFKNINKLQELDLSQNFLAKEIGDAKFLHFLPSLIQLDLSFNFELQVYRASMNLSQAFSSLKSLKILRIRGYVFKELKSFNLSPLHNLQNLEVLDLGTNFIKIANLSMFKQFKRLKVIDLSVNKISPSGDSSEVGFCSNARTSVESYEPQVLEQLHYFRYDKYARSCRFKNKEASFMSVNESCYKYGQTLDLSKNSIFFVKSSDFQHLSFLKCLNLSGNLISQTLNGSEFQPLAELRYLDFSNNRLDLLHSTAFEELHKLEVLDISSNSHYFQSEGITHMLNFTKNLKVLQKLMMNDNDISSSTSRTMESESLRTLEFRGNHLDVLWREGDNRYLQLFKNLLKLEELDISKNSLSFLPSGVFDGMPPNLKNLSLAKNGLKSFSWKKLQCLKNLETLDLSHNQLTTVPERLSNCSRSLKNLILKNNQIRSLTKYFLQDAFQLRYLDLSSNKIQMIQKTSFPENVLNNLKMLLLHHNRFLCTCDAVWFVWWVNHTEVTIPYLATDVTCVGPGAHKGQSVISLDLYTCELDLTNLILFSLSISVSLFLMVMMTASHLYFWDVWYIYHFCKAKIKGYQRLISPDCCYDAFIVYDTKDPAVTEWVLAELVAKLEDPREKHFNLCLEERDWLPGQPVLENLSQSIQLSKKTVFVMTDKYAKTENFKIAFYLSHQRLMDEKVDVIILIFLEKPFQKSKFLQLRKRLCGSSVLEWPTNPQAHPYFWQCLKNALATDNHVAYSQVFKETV
Outline: (§2)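 HEK293 cells stably transfected with hTLR7 or hTLR8 plus an NFκB-driven SEAP reporter, treated 24 h with compound over a μM range; SEAP secretion read out. EC50 as mean ± SD of three (TLR7) or four (TLR8) independent experiments.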

Toll-like receptor 8 = biological target: T3, Toll-like receptor 8 (Homo sapiens, UniProt Q9NR97); assay: Agonist activity at human TLR8 expressed in HEK293 cells assessed as induction of NFKappaB activity after 24 hrs by SEAP reporter gene assay; outline: as §2
T3 sequence (Q9NR97 whole entry): T1 sequence (whole entry)

[4] = biological target: TLR7 and TLR8 (Homo sapiens) (UniProt Q9NYK1+Q9NR97); assay: Agonist activity at TLR7/TLR8 in human PBMC assessed as IFN alpha level
Outline: (§3)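 IFNα secretion by hPBMCs across a μM dose range; MEC = lowest dose tested inducing cytokine, PC = dose giving highest level, PL = peak level at 10 μM. Data representative of one of three independent donors.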

[5] = biological target: T4, Toll-like receptor 7 (Homo sapiens) (UniProt Q9NYK1); assay: Agonist activity at TLR7 in human PBMC assessed as IFNalpha stimulation at 10 uM; outline: as §3
T4 sequence (whole entry): T2 sequence (Q9NYK1 whole entry)

[6] = biological target: T1, Toll-like receptor 8 (Homo sapiens); assay: Agonist activity at TLR8 in human PBMC assessed as TNFalpha level
Outline: (§4)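 TNFα secretion by hPBMCs across a μM dose range; MEC = lowest dose tested inducing cytokine, PC = dose giving highest level, PL = peak level at 10 μM. Data representative of one of three independent donors.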

[7] = biological target: T1, Toll-like receptor 8 (Homo sapiens); assay: Agonist activity at TLR8 in human PBMC assessed as TNFalpha level at 10 uM; outline: as §4

fold change (FC) [1]: 1.5
Activity [2]: inactive
Activity [3]: inactive
EC50 (Toll-like receptor 7): 4.06 µM
EC50 (Toll-like receptor 8): 2.14 µM
ECmax [4]: 0.08 µM
MEC [4]: 0.016 µM
Activity [5]: 4750 pg/mL
MEC [6]: 2 µM
Activity [7]: 10300 pg/mL
SMILES: CCC[C@H](C)Oc1nc(N)c2[nH]c(=O)n(CC3CCN(CCO)CC3)c2n1
